Laboratory results taken from ChEMBL document CHEMBL4304801, “ω-Hydroxy isoprenoid bisphosphonates as linkable GGDPS inhibitors” (Bioorg Med Chem Lett, 2019).
Active and inactive are the calls of the source. The rule behind the calls is not given here.

What was measured:
[1] = biological target: T1, Geranylgeranyl pyrophosphate synthase (Homo sapiens, UniProt O95749); assay: Inhibition of GGDPS (unknown origin) using [14C] IPP and FPP as substrate preincubated for 10 mins followed by substrate addition and measured after 30 min by scintillation counting method
T1 sequence (O95749 whole entry): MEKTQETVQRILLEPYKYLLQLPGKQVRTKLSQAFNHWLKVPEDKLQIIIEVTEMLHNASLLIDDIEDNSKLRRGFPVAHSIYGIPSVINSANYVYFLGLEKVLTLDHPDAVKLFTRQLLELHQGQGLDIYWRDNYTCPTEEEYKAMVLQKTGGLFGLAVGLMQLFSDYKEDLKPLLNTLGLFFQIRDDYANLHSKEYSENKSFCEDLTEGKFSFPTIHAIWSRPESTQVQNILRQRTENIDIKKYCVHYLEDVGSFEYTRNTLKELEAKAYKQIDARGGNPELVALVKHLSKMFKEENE
How it was run: (§1)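 Recombinant enzyme donated by outside labs, assayed by a previously described method; each concentration run in duplicate over multiple concentrations, three independent experiments.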

[2] = biological target: T2, Farnesyl pyrophosphate synthase (Homo sapiens, UniProt P14324); assay: Inhibition of FDPS (unknown origin) using [14C] IPP and GPP as substrate preincubated for 10 mins followed by substrate addition and measured after 30 min by scintillation counting method; how it was run: as §1
T2 sequence (P14324 whole entry): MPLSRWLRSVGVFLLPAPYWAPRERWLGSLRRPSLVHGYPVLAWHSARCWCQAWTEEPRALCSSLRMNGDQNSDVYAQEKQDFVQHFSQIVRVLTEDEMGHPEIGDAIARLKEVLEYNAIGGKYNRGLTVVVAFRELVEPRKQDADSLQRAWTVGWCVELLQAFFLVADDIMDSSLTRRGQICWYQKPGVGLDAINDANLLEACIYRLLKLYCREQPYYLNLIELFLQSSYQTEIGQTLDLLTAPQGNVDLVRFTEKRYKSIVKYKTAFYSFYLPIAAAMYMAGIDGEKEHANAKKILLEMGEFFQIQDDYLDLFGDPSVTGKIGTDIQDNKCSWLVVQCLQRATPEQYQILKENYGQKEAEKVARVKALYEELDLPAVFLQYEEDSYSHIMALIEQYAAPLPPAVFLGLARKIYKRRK

Homo sapiens = organism: Homo sapiens; assay: Selectivity ratio of IC50 for FDPS (unknown origin) to IC50 for GGDPS (unknown origin)
[3] = biological target: T3, Geranylgeranyl pyrophosphate synthase (Homo sapiens) (UniProt O95749); assay: Inhibition of GGPPs in human RPMI8226 cells assessed as disruption of Rap1a geranylgeranylation measured after 48 hrs by immunoblot analysis; type: cell-based
T3 sequence (whole entry): T1 sequence (O95749 whole entry)
How it was run: (§2)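 Whole-cell lysates made in RIPA buffer (0.15 M NaCl, 1% deoxycholate, 0.1% SDS, 1% Triton X-100, 0.05 M Tris HCl) with protease/phosphatase inhibitors; protein by BCA; equal protein run on SDS-PAGE, PVDF transfer, primary antibodies, HRP secondaries, ECL detection of Rap1a with β-tubulin as loading reference.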

[4] = biological target: T3, Geranylgeranyl pyrophosphate synthase (Homo sapiens); assay: Inhibition of GGPPs in human RPMI8226 cells assessed as disruption of Rab geranylgeranylation by ELISA; type: cell-based
[5] = biological target: T3, Geranylgeranyl pyrophosphate synthase (Homo sapiens); assay: Inhibition of GGPPs in human RPMI8226 cells assessed as disruption of Rap1a geranylgeranylation at 1 to 10 uM after 48 hrs by immunoblot analysis; type: cell-based; how it was run: as §2
[6] = biological target: T3, Geranylgeranyl pyrophosphate synthase (Homo sapiens); assay: Inhibition of GGPPs in human MM1S cells assessed as disruption of Rap1a geranylgeranylation at 1 to 10 uM after 48 hrs by immunoblot analysis; type: cell-based; how it was run: as §2

| IC50 [1] | IC50 [2] | Ratio IC50 (Homo sapiens) | inhibition [3] | MEC [4] | inhibition [4] | inhibition [5] | inhibition [6] | SMILES |
| --- | --- | --- | --- | --- | --- | --- | --- | --- |
| 0.67 µM | 81.4 µM | 121 | Dose-dependent effect | 0.25 µM | Dose-dependent effect | – | – | C/C(=C/CCn1cc(CC(C)(P(=O)(O)O)P(=O)(O)O)nn1)CC/C=C(\C)CO |
| 11.6 µM | 91.2 µM | 8 | Dose-dependent effect | 10 µM | Dose-dependent effect | Active | Active | CC(=CCn1cc(CC(P(=O)(O)O)P(=O)(O)O)nn1)CC/C=C(\C)CO |
